Test results: ChEMBL document CHEMBL1157591, “Selective benzimidazole inhibitors of the antigen receptor-mediated NF-kappaB activation pathway” (Bioorg Med Chem, 2010)
pIC50: −log10 of the molar value.

Tests used:
[1] = Metabolic stability in human liver S9 fraction assessed as half life in NADPH co-factor system by RP-HPLC; format: ADME, subcellular
Procedure, shortened: (§1)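 Substrate at 100 µM with human liver microsomes or S9 at 1.6 mg/mL, NADPH-generating system (NADP+, 400 µM glucose-6-phosphate, DETAPAC, 4 IU/mL G6P dehydrogenase), 50 mM potassium phosphate pH 7.4, 37 °C with shaking. Started by adding HLM/S9. Aliquots at 0–60 min stopped in cold acetonitrile and run in duplicate. Parent loss measured by RP-HPLC.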

Liver microsomes [2] = experiment: Metabolic stability in human liver microsomes in UDPG co-factor system by RP-HPLC; format: ADME, Microsome
Procedure, shortened: (§2)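 Glucuronidation with UDPG cofactor plus lecithin, using HLM or S9 in 50 mM potassium phosphate pH 7.4 at 37 °C with shaking. Started by adding HLM/S9. Aliquots at 0–60 min stopped in cold acetonitrile and run in duplicate. Parent disappearance followed by RP-HPLC.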

[3] = Metabolic stability in human liver S9 fraction in UDPG co-factor system by RP-HPLC; format: ADME, subcellular; procedure, shortened: as §2
Liver microsomes [4] = experiment: Metabolic stability in human liver microsomes in PAPS co-factor system by RP-HPLC; format: ADME, Microsome
Procedure, shortened: (§3)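 Substrate at 100 µM with HLM or S9 at 1.6 mg/mL and 100 µM PAPS in 50 mM Tris–HCl pH 7.4, 37 °C. Started by adding HLM/S9. Aliquots at 0, 5, 15, 30, 45 and 60 min stopped in cold acetonitrile and run in duplicate. Sulfation taken from parent disappearance by RP-HPLC.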

[5] = Metabolic stability in human liver S9 fraction in PAPS co-factor system by RP-HPLC; format: ADME, subcellular; procedure, shortened: as §3
[6] = Inhibition of antigen receptor-mediated NF-kappaB activity in HEK293 cells after 16 hrs by luciferase reporter gene assay; details: Homo sapiens, HEK293, 16 h
[7] = Metabolic stability in human liver microsomes assessed as half life in NADPH co-factor system by RP-HPLC; format: ADME, Microsome; procedure, shortened: as §1
Cytochrome P450 3A4 = Cytochrome P450 3A4 (Homo sapiens, UniProt P08684); experiment: Inhibition of CYP3A4-mediated hydroxylation of testosterone in human liver microsomes in NADPH co-factor system by RP-HPLC; format: ADME, Microsome
Chain of Cytochrome P450 3A4 (P08684 whole entry): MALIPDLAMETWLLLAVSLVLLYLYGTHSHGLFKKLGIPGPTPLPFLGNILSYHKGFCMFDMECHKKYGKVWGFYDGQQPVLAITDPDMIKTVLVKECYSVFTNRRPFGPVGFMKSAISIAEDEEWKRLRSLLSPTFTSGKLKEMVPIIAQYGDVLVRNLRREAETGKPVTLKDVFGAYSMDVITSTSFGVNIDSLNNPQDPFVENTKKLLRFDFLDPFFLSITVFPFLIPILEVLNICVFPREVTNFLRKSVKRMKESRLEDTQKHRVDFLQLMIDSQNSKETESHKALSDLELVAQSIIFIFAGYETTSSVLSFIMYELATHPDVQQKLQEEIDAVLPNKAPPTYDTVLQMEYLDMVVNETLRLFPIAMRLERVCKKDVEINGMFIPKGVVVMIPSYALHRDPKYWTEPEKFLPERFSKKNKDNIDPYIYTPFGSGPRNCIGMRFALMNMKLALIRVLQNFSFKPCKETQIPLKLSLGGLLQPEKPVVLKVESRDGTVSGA

Structure (SMILES) | pIC50 [6] | further results
Cc1cc2nc(N3CCN(Cc4ccccc4)CC3)n(CC(=O)c3cc(C(C)(C)C)c(O)c(C(C)(C)C)c3)c2cc1C | < 5.30 | half-life [1]: 264 min; Stability (Liver microsomes [2]): Stable; Stability [3]: Stable; Stability (Liver microsomes [4]): Stable; Stability [5]: Stable
Cc1cc2nc(N3CCN(CCO)CC3)n(CC(=O)c3cc(C(C)(C)C)c(O)c(C(C)(C)C)c3)c2cc1C | < 5.30 | half-life [1]: 276 min; Stability (Liver microsomes [2]): Stable; Stability [3]: Stable; Stability (Liver microsomes [4]): Stable; Stability [5]: Stable
Cc1cc2nc(N3CCCCC3)n(CC(=O)c3cc(C(C)(C)C)c(O)c(C(C)(C)C)c3)c2cc1C | < 5.30 | 
Cc1cc2nc(N3CCC(O)C3)n(CC(=O)c3cc(C(C)(C)C)c(O)c(C(C)(C)C)c3)c2cc1C (centres undefined) | < 5.30 | 
Cc1cc2nc(N3CCC(O)CC3)n(CC(=O)c3cc(C(C)(C)C)c(O)c(C(C)(C)C)c3)c2cc1C | < 5.30 | 
COCCCNc1nc2cc(C)c(C)cc2n1CC(=O)c1ccc(O)cc1 | < 5.30 | 
Cc1cc2nc(N3CCCC(C)C3)n(CC(=O)c3cc(C(C)(C)C)c(O)c(C(C)(C)C)c3)c2cc1C (centres undefined) | < 5.30 | 
Cc1cc2nc(NCCCO)n(CC(=O)c3cc(C)c(O)c(C)c3)c2cc1C | < 5.30 | 
C#CCNc1nc2cc(C)c(C)cc2n1CC(=O)c1cc(C(C)(C)C)c(O)c(C(C)(C)C)c1 | < 5.10 | 
COCCCNc1nc2cc(C)c(C)cc2n1CC(=O)c1cc(C)c(O)c(C)c1 | < 5.30 | 
Cc1cc2nc(N3CCN(C)CC3)n(CC(=O)c3cc(C(C)(C)C)c(O)c(C(C)(C)C)c3)c2cc1C | < 5.30 | 
Cc1cc2nc(N3CCCC3)n(CC(=O)c3cc(C(C)(C)C)c(O)c(C(C)(C)C)c3)c2cc1C | < 5.30 | 
Cc1cc2nc(NCCCO)n(CC(=O)c3ccc(O)cc3)c2cc1C | < 5.30 | 
Cc1cc2nc(N3CCCCC3CN(C)C)n(CC(=O)c3cc(C(C)(C)C)c(O)c(C(C)(C)C)c3)c2cc1C (centres undefined) | < 5.30 | 
Cc1cc2nc(N3CCCCC3C)n(CC(=O)c3cc(C(C)(C)C)c(O)c(C(C)(C)C)c3)c2cc1C (centres undefined) | < 5.30 | 
Cc1cc2nc(N3CCC(C)CC3)n(CC(=O)c3cc(C(C)(C)C)c(O)c(C(C)(C)C)c3)c2cc1C | < 5.30 | 

Structure (SMILES) | pIC50 [6] | further results
CCCCNc1nc2cc(C)c(C)cc2n1CC(=O)c1cc(C(C)(C)C)c(O)c(C(C)(C)C)c1 | 7.00 | 
Cc1cc2nc(N3CCCCC3CO)n(CC(=O)c3cc(C(C)(C)C)c(O)c(C(C)(C)C)c3)c2cc1C (centres undefined) | < 5.30 | 
C[C@]12CC[C@H]3[C@@H](CCC4=CC(=O)CC[C@@]43C)[C@@H]1CC[C@@H]2O [TESTOSTERONE] |  | half-life [7]: 48 min
COCCCNc1nc2cc(C)c(C)cc2n1CC(=O)c1cc(C(C)(C)C)c(OC)c(C(C)(C)C)c1 | 6.60 | 
Cc1cc2nc(N3CCC(Cc4ccccc4)CC3)n(CC(=O)c3cc(C(C)(C)C)c(O)c(C(C)(C)C)c3)c2cc1C | < 5.30 | 
Cc1cc2nc(NCCCO)n(CC(=O)c3cc(C(C)(C)C)c(O)c(C(C)(C)C)c3)c2cc1C | 7.15 | half-life [7]: 330 min; half-life [1]: 912 min; Stability (Liver microsomes [2]): Stable; Stability [3]: Stable; Stability (Liver microsomes [4]): Stable; Stability [5]: Stable
COc1c(C(C)(C)C)cc(C(=O)Cn2c(NCCCO)nc3cc(C)c(C)cc32)cc1C(C)(C)C | 7.15 | pIC50 (Cytochrome P450 3A4): 4.17
Cc1cc2nc(N3CCOCC3)n(CC(=O)c3cc(C(C)(C)C)c(O)c(C(C)(C)C)c3)c2cc1C | < 5.30 | 
Cc1cc2nc(N3CC(C)CC(C)C3)n(CC(=O)c3cc(C(C)(C)C)c(O)c(C(C)(C)C)c3)c2cc1C (centres undefined) | < 5.30 | 
Cc1cc2nc(N3CCC[C@H]3CN3CCCC3)n(CC(=O)c3cc(C(C)(C)C)c(O)c(C(C)(C)C)c3)c2cc1C | < 5.30 | 
CCN1CCN(c2nc3cc(C)c(C)cc3n2CC(=O)c2cc(C(C)(C)C)c(O)c(C(C)(C)C)c2)CC1 | < 5.30 | 
COC[C@@H]1CCCN1c1nc2cc(C)c(C)cc2n1CC(=O)c1cc(C(C)(C)C)c(O)c(C(C)(C)C)c1 | < 5.30 | 
COCCCNc1nc2cc(C)c(C)cc2n1CC(=O)c1cc(C(C)(C)C)c(O)c(C(C)(C)C)c1 | 6.60 | pIC50 (Cytochrome P450 3A4): 4.01
COc1ccccc1N1CCN(c2nc3cc(C)c(C)cc3n2CC(=O)c2cc(C(C)(C)C)c(O)c(C(C)(C)C)c2)CC1 | < 5.30 | 
CCC1C(C)CN(c2nc3cc(C)c(C)cc3n2CC(=O)c2cc(C(C)(C)C)c(O)c(C(C)(C)C)c2)C1C (centres undefined) | < 5.30 | 
